Source: ChEMBL document CHEMBL1152497, “Ligand-based design and synthesis of novel sodium channel blockers from a combined phenytoin-lidocaine pharmacophore” (Bioorg Med Chem, 2009)
Where a name gives a salt, the structure may show the parent alone. Active and inactive are the calls of the source. The calls are words filed in the database; no cut-off is given here.

How the values were obtained:
[1] = Displacement of [3H]-BTX-B from neuronal voltage-gated sodium channel in rat cerebral cortex synaptoneurosomes; assay type: tissue-based
In short: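 Rat forebrain membranes incubated with [3H]-batrachotoxin (30–60 Ci/mmol) in 50 mM HEPES pH 7.4 with 130 mM choline chloride, 37 °C, 60 min. Stopped by rapid vacuum filtration onto glass fiber filters, and filter radioactivity compared with control. Percent inhibition at 5–7 concentrations spanning the IC50, each in triplicate. IC50 by Probit analysis of the concentration versus percent binding curve. Aconitine 1 μM as positive control.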

[2] = Lipophilicity, log P of the compound; assay type: physicochemical; settings: octanol/water
In short: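 logP calculated with a chemical properties tool, not measured.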

[3] = target: Sodium channel protein type 2 subunit alpha (Homo sapiens) (UniProt Q99250); experiment: Inhibition of human Nav1.2 channel expressed in HEK293 cells assessed as blocked of sodium current elicited at +10 mV for 12 mins from holding potential -100 mV at 100 uM measured after washout by patch clamp method; assay type: cell-based; settings: in the assay text read “12 ms” for “12 mins”
Sodium channel protein type 2 subunit alpha (Homo sapiens), sequence (Q99250 whole entry, looked up): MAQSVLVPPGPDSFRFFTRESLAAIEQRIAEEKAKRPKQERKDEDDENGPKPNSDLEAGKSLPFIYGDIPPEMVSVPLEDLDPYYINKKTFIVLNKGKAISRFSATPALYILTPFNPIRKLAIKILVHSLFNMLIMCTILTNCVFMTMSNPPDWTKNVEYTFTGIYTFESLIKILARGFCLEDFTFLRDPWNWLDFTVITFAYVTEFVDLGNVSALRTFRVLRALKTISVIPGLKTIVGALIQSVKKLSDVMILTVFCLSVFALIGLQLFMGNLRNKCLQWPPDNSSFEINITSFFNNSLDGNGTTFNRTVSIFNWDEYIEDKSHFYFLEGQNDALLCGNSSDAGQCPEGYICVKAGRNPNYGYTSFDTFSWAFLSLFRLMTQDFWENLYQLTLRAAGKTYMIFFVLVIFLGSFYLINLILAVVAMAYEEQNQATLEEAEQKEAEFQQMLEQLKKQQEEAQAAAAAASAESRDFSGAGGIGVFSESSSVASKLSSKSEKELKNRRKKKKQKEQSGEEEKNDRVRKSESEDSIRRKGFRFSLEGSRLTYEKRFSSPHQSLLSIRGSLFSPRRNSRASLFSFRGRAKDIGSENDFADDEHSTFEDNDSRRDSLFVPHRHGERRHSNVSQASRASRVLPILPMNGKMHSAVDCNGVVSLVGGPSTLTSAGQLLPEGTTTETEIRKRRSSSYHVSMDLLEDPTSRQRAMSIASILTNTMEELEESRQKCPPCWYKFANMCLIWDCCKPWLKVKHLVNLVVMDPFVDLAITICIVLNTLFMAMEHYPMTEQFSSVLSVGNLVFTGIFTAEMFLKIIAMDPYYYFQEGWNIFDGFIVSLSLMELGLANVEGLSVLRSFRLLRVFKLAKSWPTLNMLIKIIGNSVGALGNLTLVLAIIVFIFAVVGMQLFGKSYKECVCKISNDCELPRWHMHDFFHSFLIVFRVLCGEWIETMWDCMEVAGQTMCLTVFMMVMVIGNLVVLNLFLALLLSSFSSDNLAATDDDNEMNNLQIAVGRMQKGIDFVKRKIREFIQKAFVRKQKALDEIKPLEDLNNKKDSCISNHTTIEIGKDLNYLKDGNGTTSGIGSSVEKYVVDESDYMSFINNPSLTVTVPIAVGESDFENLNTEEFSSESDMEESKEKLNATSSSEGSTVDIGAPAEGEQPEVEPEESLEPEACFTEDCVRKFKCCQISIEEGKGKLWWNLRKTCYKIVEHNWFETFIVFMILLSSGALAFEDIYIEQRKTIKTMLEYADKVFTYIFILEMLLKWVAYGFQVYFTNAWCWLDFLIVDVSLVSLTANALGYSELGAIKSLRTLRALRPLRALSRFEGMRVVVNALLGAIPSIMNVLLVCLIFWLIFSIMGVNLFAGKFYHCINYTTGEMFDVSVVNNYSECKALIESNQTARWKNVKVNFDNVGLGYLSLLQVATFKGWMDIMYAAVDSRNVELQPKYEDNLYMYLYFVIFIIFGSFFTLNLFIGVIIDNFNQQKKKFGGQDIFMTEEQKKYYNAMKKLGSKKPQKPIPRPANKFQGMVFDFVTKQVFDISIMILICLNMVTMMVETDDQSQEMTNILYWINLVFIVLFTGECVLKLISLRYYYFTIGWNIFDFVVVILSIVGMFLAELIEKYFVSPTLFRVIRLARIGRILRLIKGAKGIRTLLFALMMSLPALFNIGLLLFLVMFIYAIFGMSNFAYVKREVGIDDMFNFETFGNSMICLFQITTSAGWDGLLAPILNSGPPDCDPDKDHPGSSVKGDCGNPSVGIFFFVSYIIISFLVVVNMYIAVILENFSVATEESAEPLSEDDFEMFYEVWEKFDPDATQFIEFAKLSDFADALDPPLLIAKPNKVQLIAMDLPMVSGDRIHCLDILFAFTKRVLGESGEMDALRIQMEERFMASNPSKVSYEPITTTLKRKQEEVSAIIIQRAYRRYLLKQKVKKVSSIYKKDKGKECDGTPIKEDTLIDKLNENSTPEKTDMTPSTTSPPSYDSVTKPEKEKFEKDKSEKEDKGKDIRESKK
In short: (§1)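 Whole-cell patch clamp on HEK293 cells stably expressing human Nav1.2, grown in DMEM/F12 with 10% FBS, penicillin/streptomycin and G418 at 37 °C, 5% CO2. Step to +10 mV for 12 ms from −100 mV holding. Pipette contains CsCl/BAPTA (pH 7.4); bath contains 130 mM NaCl (pH 7.4). DMSO at most 0.3%, 20–22 °C, ≥75% series-resistance compensation. Compound at 100 μM, followed by washout; n = 4.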

[4] = target: Sodium channel protein type 2 subunit alpha (Homo sapiens) (UniProt Q99250); experiment: Inhibition of human Nav1.2 channel expressed in HEK293 cells assessed as blocked of sodium current elicited at +10 mV for 12 mins from holding potential -100 mV at 100 uM by patch clamp method; assay type: cell-based; set-up: scale not given: the % may be the effect or the level left; settings: in the assay text read “12 ms” for “12 mins”; in short: as §1
Rattus norvegicus = species on record: Rattus norvegicus; experiment: Displacement of [3H]-BTX-B from neuronal voltage-gated sodium channel in rat cerebral cortex synaptoneurosomes at 40 uM; assay type: tissue-based
In short: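 Single-concentration screen at 40 μM. Rat forebrain membranes with [3H]-batrachotoxin (30–60 Ci/mmol) in 50 mM HEPES pH 7.4 containing 130 mM choline chloride, 37 °C for 60 min. Rapid vacuum filtration onto glass fiber filters, and trapped radioactivity compared with control values to give percent displacement. Aconitine 1 μM as positive control.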

SMILES	IC50 [1] [µM]	logP [2]	other results
CCCCC1(c2ccccc2)NC(=O)NC1=O (stereo unspecified)	103	–	–
CCCCCC1(c2ccccc2)NC(=O)N(C)C1=O (stereo unspecified)	39	2.96	–
CCCCCCC1(c2ccccc2)NC(=O)NC1=O (stereo unspecified)	13	–	–
CCCCOc1cc(C(=O)NCCN(CC)CC)c2ccccc2n1 [DIBUCAINE]	–	3.77	–
O=C1NC(=O)C2(CCCCc3ccccc32)N1 (stereo unspecified)	251	–	–
CCCOc1cc(N)ccc1C(=O)OCCN(CC)CC [PROPOXYCAINE HYDROCHLORIDE]	24	2.42	–
CCCCCCCC(O)(C(N)=O)c1ccccc1 (stereo unspecified)	9	–	–
CCCCCCCCC1(c2ccccc2)NC(=O)NC1=O (stereo unspecified)	5	4.96	–
CCCCCCCC(O)(C(N)=O)c1cc(C)c(NC(=O)CN(CC)CC)c(C)c1 (stereo unspecified)	–	–	Activity [3]: inactive; Activity [4]: 67.7%; Activity (Rattus norvegicus): 83%
O=C1NC(=O)C(c2ccccc2)(C2CCCCC2)N1 (stereo unspecified)	58	–	–
CCCCC1(c2cccc(C)c2)NC(=O)NC1=O (stereo unspecified)	58	–	–
CCCC1(c2ccccc2)NC(=O)NC1=O (stereo unspecified)	162	–	–
CCN(CC)CC(=O)Nc1c(C)cc(C2(c3ccccc3)NC(=O)NC2=O)cc1C (stereo unspecified)	–	–	Activity (Rattus norvegicus): 49%
CC12C(=O)NC(=O)N1CCc1ccccc12 (stereo unspecified)	250	–	–
CC(CNC1CCCCC1)OC(=O)c1ccccc1 (stereo unspecified) [HEXYLCAINE]	7.1	3.34	–
CCCCNc1ccc(C(=O)OCCN(C)C)cc1 [TETRACAINE]	–	3.27	–
CCCNC(C)C(=O)Nc1ccccc1C (stereo unspecified) [PRILOCAINE]	53.7	2.18	–
CCOc1ccc(C(=O)OCCN(CC)CC)cc1 [PARETHOXYCAINE]	24	2.74	–
CCCCCCCCCC(O)(C(N)=O)c1cc(C)c(NC(=O)CN(CC)CC)c(C)c1 (stereo unspecified)	–	–	Activity (Rattus norvegicus): 63%
O=C1C(c2ccccc2)N2CCCCN1C2=O (stereo unspecified)	700	2.01	–
O=C1C(c2ccccc2)N2CCCCCN1C2=O (stereo unspecified)	427	2.51	–

SMILES	IC50 [1] [µM]	logP [2]	other results
CCCCCCC1(c2cc(C)c(NC(=O)CN(CC)CC)c(C)c2)NC(=O)NC1=O (stereo unspecified)	–	–	Activity (Rattus norvegicus): 68%
CC1CCCCN1CCCOC(=O)c1ccccc1 (stereo unspecified) [PIPEROCAINE]	12.9	3.01	–
CCN(CC)CC(=O)Nc1ccc(C(O)(C(N)=O)c2ccccc2)cc1 (stereo unspecified)	–	–	Activity (Rattus norvegicus): 4%
CCCOc1ccc(C(=O)OCCN(CC)CC)cc1N [PROPARACAINE]	2	2.42	–
CCCN(CC)C(CC)C(=O)Nc1c(C)cccc1C (stereo unspecified) [ETIDOCAINE]	–	3.87	–
CCN(CC)CC(=O)Nc1c(C)cc(C(O)(C(N)=O)c2ccccc2)cc1C (stereo unspecified)	–	–	Activity (Rattus norvegicus): 16%
CCN1C(=O)NC(=O)C1(C)c1ccccc1 (stereo unspecified)	720	–	–
O=C1NC(=O)C2(CCc3ccccc32)N1 (stereo unspecified)	2110	–	–
CCCCCCCC1(c2cc(C)c(NC(=O)CN(CC)CC)c(C)c2)NC(=O)NC1=O (stereo unspecified)	–	–	Activity (Rattus norvegicus): 71%
CCOC(=O)c1ccc(N)cc1 [BENZOCAINE]	910	1.39	–
O=C1NC(=O)C2(CCCc3ccccc32)N1 (stereo unspecified)	851	–	–
CCCCCCCCCC1(c2cc(C)c(NC(=O)CN(CC)CC)c(C)c2)NC(=O)NC1=O (stereo unspecified)	–	–	Activity (Rattus norvegicus): 69%
CCCCCCCC1(c2ccccc2)NC(=O)NC1=O (stereo unspecified)	5	–	–
CCN(CC)CC(=O)Nc1ccc(C2(c3ccccc3)NC(=O)NC2=O)cc1 (stereo unspecified)	–	–	Activity (Rattus norvegicus): 50%
CCCCC1(c2ccc(C)cc2)NC(=O)NC1=O (stereo unspecified)	95	–	–
CCCCC1(c2ccccc2C)NC(=O)NC1=O (stereo unspecified)	225	–	–
COC(=O)[C@H]1[C@@H](OC(=O)c2ccccc2)C[C@@H]2CC[C@H]1N2C [COCAINE]	49	1.82	–
O=C1NC(=O)C2(CCCCCc3ccccc32)N1 (stereo unspecified)	251	–	–
O=C1NC(=O)C(c2ccccc2)(c2ccccc2)N1 [PHENYTOIN]	40	–	–
CCN(CC)CCOC(=O)c1ccc(N)cc1 [PROCAINE]	110	2.53	–
